Measurements from ChEMBL document CHEMBL3271979, “Inhibition of solid tumors by nitrosoureas. 1. Lewis lung carcinoma” (1977).
Active and inactive are the calls of the source. The rule behind the calls is not given here.

Assays:
[1] = Antitumor activity against mouse early Lewis lung carcinoma allografted in BDF1 mouse assessed as increase in host life span at 315 mg/kg, ip administered as single dose on 1 or 2 days post-tumor implantation; assay type: functional; details: route intraperitoneal
Method in brief: (§1)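 BDF1 mice (C57Blk/6 × DBA/2) implanted sc by trocar with ~40 mg Lewis lung tumor fragments from bacteriologically sterile donor tumors. Single ip dose on day 1 or 2, as a solution or suspension in water (CMC or gum acacia) or saline (HPC or Tween 80). Read-out is […]. Same-dose toxicity controls were run in nontumor-bearing mice.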

[2] = Antitumor activity against mouse early Lewis lung carcinoma allografted in BDF1 mouse assessed as increase in host life span at 210 mg/kg, ip administered as single dose on 1 or 2 days post-tumor implantation; assay type: functional; details: route intraperitoneal; method in brief: as §1
[3] = Antitumor activity against mouse early Lewis lung carcinoma allografted in BDF1 mouse assessed as time delay in tumor growth at 315 mg/kg, ip administered as single dose on 1 or 2 days post-tumor implantation; assay type: functional; details: route intraperitoneal
Method in brief: (§2)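 BDF1 mice (C57Blk/6 × DBA/2) implanted sc by trocar with ~40 mg Lewis lung tumor fragments from bacteriologically sterile donors. A single ip dose was given on day 1 or 2, as a solution or suspension in water or saline with suspending agent, at ≤0.5 ml. Tumors were measured by caliper at least twice weekly, with weight = ab²/2. Delay was taken as the days for the tumor to reach 1 g.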

[4] = Antitumor activity against mouse early Lewis lung carcinoma allografted in BDF1 mouse assessed as time delay in tumor growth at 210 mg/kg, ip administered as single dose on 1 or 2 days post-tumor implantation; assay type: functional; details: route intraperitoneal; method in brief: as §2
Mus musculus [5] = assay: Antitumor activity against mouse advanced Lewis lung carcinoma allografted in BDF1 mouse assessed as disease cure at 316 mg/kg, ip administered as single dose on 7th day post-tumor implantation measured for 80 days post-drug treatment; assay type: functional, organism-based; set-up: dose 316 mg/kg
Method in brief: (§3)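 BDF1 mice (C57Blk/6 × DBA/2) implanted sc by trocar with Lewis lung tumor fragments of about 40 mg, taken only from bacteriologically sterile donor tumors. Mice bearing tumors of about 400 mg (day 6-7) were selected. Each received a single ip dose on day 7, at or below the LD10 in normal mice. Groups were of 10 mice. Tumor weight was taken from calipers as w = ab²/2, measured at least twice weekly. Matched non-tumor mice served as toxicity controls.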

[6] = Antitumor activity against mouse advanced Lewis lung carcinoma allografted in BDF1 mouse assessed as increase in host life span at 316 mg/kg, ip administered as single dose on 7th day post-tumor implantation; assay type: functional; details: route intraperitoneal
Method in brief: (§4)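 BDF1 mice (C57Blk/6 × DBA/2) implanted sc by trocar with about 40 mg Lewis lung tumor fragments from bacteriologically sterile donors. Advanced-disease groups held tumors of about 400 mg by day 6-7, sized by caliper (w = ab²/2). Single ip injection on day 7, in water or saline vehicle, at or below the LD10 in normal mice. Tumors measured at least twice weekly.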

[7] = Antitumor activity against mouse early Lewis lung carcinoma allografted in ip dosed BDF1 mouse assessed as disease cure administered as single dose on 1 or 2 days post-tumor implantation measured for 80 days post-drug treatment; assay type: functional
Method in brief: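 BDF1 mice implanted sc by trocar with ~40 mg Lewis lung fragments from sterile donor tumors. A single ip dose was given on day 1 or 2 after implant, in water or saline vehicle. Cures were scored in animals observed for at least 80 days after treatment. Drug-toxicity controls were matched non-tumor-bearing mice monitored for body weight and deaths.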

[8] = Ratio of ED50 for antitumor activity against mouse L1210 cells allografted in ip dosed mouse to LD10 for mouse
Mus musculus [9] = assay: Antitumor activity against mouse advanced Lewis lung carcinoma allografted in ip dosed BDF1 mouse assessed as complete regression of established tumor administered as single dose on day 6 or 7 post-tumor implantation; assay type: functional, organism-based; method in brief: as §3
Mus musculus [10] = assay: Antitumor activity against mouse advanced Lewis lung carcinoma allografted in ip dosed BDF1 mouse assessed as disease cure administered as single dose on day 6 or 7 post-tumor implantation; assay type: functional, organism-based; method in brief: as §3
[11] = Antitumor activity against mouse early Lewis lung carcinoma allografted in BDF1 mouse assessed as increase in host life span at 36 mg/kg, ip administered as single dose on 1 or 2 days post-tumor implantation; assay type: functional; details: route intraperitoneal; method in brief: as §1
[12] = Antitumor activity against mouse early Lewis lung carcinoma allografted in BDF1 mouse assessed as increase in host life span at 24 mg/kg, ip administered as single dose on 1 or 2 days post-tumor implantation; assay type: functional; details: route intraperitoneal; method in brief: as §1
[13] = Antitumor activity against mouse early Lewis lung carcinoma allografted in BDF1 mouse assessed as time delay in tumor growth at 36 mg/kg, ip administered as single dose on 1 or 2 days post-tumor implantation; assay type: functional; details: route intraperitoneal; method in brief: as §2
[14] = Antitumor activity against mouse early Lewis lung carcinoma allografted in BDF1 mouse assessed as time delay in tumor growth at 24 mg/kg, ip administered as single dose on 1 or 2 days post-tumor implantation; assay type: functional; details: route intraperitoneal; method in brief: as §2
[15] = Antitumor activity against mouse advanced Lewis lung carcinoma allografted in BDF1 mouse assessed as increase in host life span at 36 mg/kg, ip administered as single dose on 7th day post-tumor implantation; assay type: functional; details: route intraperitoneal; method in brief: as §4
[16] = Antitumor activity against mouse early Lewis lung carcinoma allografted in BDF1 mouse assessed as increase in host life span at 152 mg/kg, ip administered as single dose on 1 or 2 days post-tumor implantation; assay type: functional; details: route intraperitoneal; method in brief: as §1
[17] = Antitumor activity against mouse early Lewis lung carcinoma allografted in BDF1 mouse assessed as increase in host life span at 67 mg/kg, ip administered as single dose on 1 or 2 days post-tumor implantation; assay type: functional; details: route intraperitoneal; method in brief: as §1
[18] = Antitumor activity against mouse early Lewis lung carcinoma allografted in BDF1 mouse assessed as time delay in tumor growth at 152 mg/kg, ip administered as single dose on 1 or 2 days post-tumor implantation; assay type: functional; details: route intraperitoneal; method in brief: as §2
[19] = Antitumor activity against mouse early Lewis lung carcinoma allografted in BDF1 mouse assessed as time delay in tumor growth at 67 mg/kg, ip administered as single dose on 1 or 2 days post-tumor implantation; assay type: functional; details: route intraperitoneal; method in brief: as §2
[20] = Antitumor activity against mouse advanced Lewis lung carcinoma allografted in BDF1 mouse assessed as increase in host life span at 171 mg/kg, ip administered as single dose on 7th day post-tumor implantation; assay type: functional; details: route intraperitoneal; method in brief: as §4
[21] = Antitumor activity against mouse early Lewis lung carcinoma allografted in BDF1 mouse assessed as increase in host life span at 57 mg/kg, ip administered as single dose on 1 or 2 days post-tumor implantation; assay type: functional; details: route intraperitoneal; method in brief: as §1
[22] = Antitumor activity against mouse early Lewis lung carcinoma allografted in BDF1 mouse assessed as increase in host life span at 38 mg/kg, ip administered as single dose on 1 or 2 days post-tumor implantation; assay type: functional; details: route intraperitoneal; method in brief: as §1
[23] = Antitumor activity against mouse early Lewis lung carcinoma allografted in BDF1 mouse assessed as time delay in tumor growth at 57 mg/kg, ip administered as single dose on 1 or 2 days post-tumor implantation; assay type: functional; details: route intraperitoneal; method in brief: as §2
[24] = Antitumor activity against mouse early Lewis lung carcinoma allografted in BDF1 mouse assessed as time delay in tumor growth at 38 mg/kg, ip administered as single dose on 1 or 2 days post-tumor implantation; assay type: functional; details: route intraperitoneal; method in brief: as §2
Mus musculus [25] = assay: Antitumor activity against mouse advanced Lewis lung carcinoma allografted in BDF1 mouse assessed as disease cure at 55 mg/kg, ip administered as single dose on 7th day post-tumor implantation measured for 80 days post-drug treatment; assay type: functional, organism-based; set-up: dose 55 mg/kg; method in brief: as §3
Mus musculus [26] = assay: Antitumor activity against mouse advanced Lewis lung carcinoma allografted in BDF1 mouse assessed as complete regression of established tumor at 55 mg/kg, ip administered as single dose on 7th day post-tumor implantation; assay type: functional, organism-based; set-up: dose 55 mg/kg; method in brief: as §3
[27] = Antitumor activity against mouse advanced Lewis lung carcinoma allografted in BDF1 mouse assessed as increase in host life span at 55 mg/kg, ip administered as single dose on 7th day post-tumor implantation; assay type: functional; details: route intraperitoneal; method in brief: as §4
[28] = Antitumor activity against mouse advanced Lewis lung carcinoma allografted in ip dosed BDF1 mouse assessed as increase in host lifespan administered as single dose on day 6 or 7 post-tumor implantation; assay type: functional
Method in brief: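 Advanced Lewis lung model: about 40 mg fragments implanted sc by trocar into BDF1 mice, and mice with tumors of about 400 mg (day 6-7) selected. Tumor weight from calipers, w = ab²/2. Agent given as one ip dose in distilled water or physiological saline. Nontumor-bearing mice received matching doses as toxicity controls.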

[29] = Antitumor activity against mouse early Lewis lung carcinoma allografted in BDF1 mouse assessed as increase in host life span at 60 mg/kg, ip administered as single dose on 1 or 2 days post-tumor implantation; assay type: functional; details: route intraperitoneal; method in brief: as §1
[30] = Antitumor activity against mouse early Lewis lung carcinoma allografted in BDF1 mouse assessed as increase in host life span at 40 mg/kg, ip administered as single dose on 1 or 2 days post-tumor implantation; assay type: functional; details: route intraperitoneal; method in brief: as §1
Mus musculus [31] = assay: Antitumor activity against mouse advanced Lewis lung carcinoma allografted in BDF1 mouse assessed as complete regression of established tumor at 60 mg/kg, ip administered as single dose on 7th day post-tumor implantation; assay type: functional, organism-based; set-up: dose 60 mg/kg; method in brief: as §3
Mus musculus [32] = assay: Antitumor activity against mouse advanced Lewis lung carcinoma allografted in BDF1 mouse assessed as complete regression of established tumor at 40 mg/kg, ip administered as single dose on 7th day post-tumor implantation; assay type: functional, organism-based; set-up: dose 40 mg/kg; method in brief: as §3
Mus musculus [33] = assay: Antitumor activity against mouse advanced Lewis lung carcinoma allografted in BDF1 mouse assessed as disease cure at 40 mg/kg, ip administered as single dose on 7th day post-tumor implantation measured for 80 days post-drug treatment; assay type: functional, organism-based; set-up: dose 40 mg/kg; method in brief: as §4
Mus musculus [34] = assay: Antitumor activity against mouse advanced Lewis lung carcinoma allografted in BDF1 mouse assessed as disease cure at 60 mg/kg, ip administered as single dose on 7th day post-tumor implantation measured for 80 days post-drug treatment; assay type: functional, organism-based; set-up: dose 60 mg/kg; method in brief: as §3
[35] = Antitumor activity against mouse advanced Lewis lung carcinoma allografted in BDF1 mouse assessed as increase in host life span at 60 mg/kg, ip administered as single dose on 7th day post-tumor implantation; assay type: functional; details: route intraperitoneal; method in brief: as §4
[36] = Antitumor activity against mouse early Lewis lung carcinoma allografted in BDF1 mouse assessed as time delay in tumor growth at 60 mg/kg, ip administered as single dose on 1 or 2 days post-tumor implantation; assay type: functional; details: route intraperitoneal; method in brief: as §2
[37] = Antitumor activity against mouse early Lewis lung carcinoma allografted in BDF1 mouse assessed as time delay in tumor growth at 40 mg/kg, ip administered as single dose on 1 or 2 days post-tumor implantation; assay type: functional; details: route intraperitoneal; method in brief: as §2
[38] = Antitumor activity against mouse advanced Lewis lung carcinoma allografted in BDF1 mouse assessed as increase in host life span at 40 mg/kg, ip administered as single dose on 7th day post-tumor implantation; assay type: functional; details: route intraperitoneal; method in brief: as §4

## CC(C)(C)[C@H]1CC[C@H](NC(=O)N(CCCl)N=O)CC1
[1]
  ILS at 315 mg/kg: 19%
[2]
  ILS at 210 mg/kg: 24%
[3]
  Time: 22 days
[4]
  Time: 4.1 days
Mus musculus [5]
  Activity: inactive
[6]
  ILS at 316 mg/kg: 41%
[7]
  Activity: 10%
[8]
  Ratio: 0.6
Mus musculus [9]
  inhibition: Active
Mus musculus [10]
  Activity: inactive

## C[C@H]1CC[C@H](NC(=O)N(CCCl)N=O)CC1
[11]
  ILS at 36 mg/kg: 44%
[12]
  ILS at 24 mg/kg: 37%
[13]
  Time: 14 days
[14]
  Time: 6.5 days
[15]
  ILS at 36 mg/kg: 46%
[7]
  Activity: >50%
[8]
  Ratio: 0.4
Mus musculus [10]
  Activity: Active

## O=NN(CCCl)C(=O)N[C@H]1CC[C@H](NC(=O)N(CCCl)N=O)CC1
[16]
  ILS at 152 mg/kg: 41%
[17]
  ILS at 67 mg/kg: 34%
[18]
  Time: 4 days
[19]
  Time: 2 days
[20]
  ILS at 171 mg/kg: 146%
[7]
  Activity: 10%
[8]
  Ratio: 0.3
Mus musculus [10]
  Activity: Active

## O=NN(CCCl)C(=O)N[C@H]1CCCC[C@@H]1Cl (relative stereo)
[21]
  ILS at 57 mg/kg: 38%
[22]
  ILS at 38 mg/kg: 43%
[23]
  Time: 2.5 days
[24]
  Time: 3.3 days
Mus musculus [25]
  Activity: inactive
Mus musculus [26]
  inhibition: inactive
[27]
  ILS at 55 mg/kg: 18%
[7]
  Activity: 10%
[8]
  Ratio: 0.6
Mus musculus [9]
  inhibition: inactive
Mus musculus [10]
  Activity: inactive
[28]
  ILS: >25%

## O=NN(CCCl)C(=O)N[C@H]1CC[C@H](CCl)CC1
[29]
  ILS at 60 mg/kg: 87%
[30]
  ILS at 40 mg/kg: 74%
Mus musculus [31]
  inhibition: inactive
Mus musculus [32]
  inhibition: inactive
Mus musculus [33]
  Activity: inactive
Mus musculus [34]
  Activity: inactive
[35]
  ILS at 60 mg/kg: 109%
[36]
  Time: 4.3 days
[37]
  Time: 5.2 days
[38]
  ILS at 40 mg/kg: 51%
[7]
  Activity: 10%
[8]
  Ratio: 0.6
Mus musculus [9]
  inhibition: inactive
Mus musculus [10]
  Activity: inactive
[28]
  ILS: >25%
